# Test results published in paper PMC9989852 (Food and chemical toxicology : an international journal …, 2022).
# Several values for one entry are separate records, joined by “and”; a condition that tells them apart may be missing. Equal values may be shown once.
# Key:
# [1] = PFAS concentration in serum; type: in vivo, B6C3F1 mice; settings: dermal, 28 days
# Summary of the method: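 Serum came by cardiac puncture about 24 h after the final daily ear dose (25 μl/ear, acetone vehicle; female B6C3F1 mice). Samples underwent solid-phase extraction and LC/MS/MS. Short-chain analytes were quantified as linear isomer only; the legacy comparator was quantified as linear plus branched. Data are mean ± SE of 4–5 mice, one-way ANOVA with Dunnett's vs vehicle.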
# spleen = experiment: Spleen phenotyping by flow cytometry after 28-day dermal exposure; type: in vivo, B6C3F1 mice; settings: 28 days
# Summary of the method: (§1)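 Female B6C3F1 mice (5/group) received 25 μl/ear daily to the dorsal ears in acetone. About 24 h after the last dose, tissues went into RPMI: both auricular dLNs, half spleen and one ear pinna. Single-cell suspensions were acquired on an LSR II, with populations gated per supplemental strategy and FMO gating controls. Results are mean ± SE, n=5, by one-way ANOVA.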
# liver = experiment: Liver histopathology after 28-day dermal exposure; type: in vivo, B6C3F1 mice; settings: 28 days, mice affected of 5
# Summary of the method: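 Female B6C3F1 mice (5/group) received 25 μl/ear on the dorsal ear surfaces daily, with acetone as vehicle. Tissues were formalin-fixed about 24 h after the last dose: liver remainder, half spleen, right kidney and half ear pinna. Sections were paraffin-embedded, cut at 5 μm and stained with H&E. A veterinary pathologist read them per STP guideline and graded 1 (minimal) to 5 (severe) by extent.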
# B6C3F1 mice = experiment: Organ weights and body weight after 28-day dermal exposure; type: in vivo; settings: 28 days
# ear pinna = experiment: Skin; type: in vivo, B6C3F1 mice; settings: dermal, 28 days
# Summary of the method: as §1
# liver (caudate) = experiment: Liver gene expression; type: in vivo, B6C3F1 mice; settings: dermal, 28 days
# Summary of the method: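 Dosing was daily topical to both dorsal ears (25 μl/ear, acetone vehicle) in female B6C3F1 mice. Liver caudate lobe or half ear pinna was stored in RNAlater and homogenized in RLT buffer. RNA was isolated on RNeasy columns with DNase, and 1–2 μg was reverse-transcribed. TaqMan real-time PCR was read as 2−ΔΔCT vs vehicle, normalized to β-actin. Statistics: ANOVA/Dunnett's, or Kruskal-Wallis/Dunn's for unequal variance.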
compound,measurement,setting,value
"O=C(O)C(F)(F)C(F)(F)C(F)(F)C(F)(F)C(F)(F)F [PFHxA, perfluorohexanoic acid]",PFAS serum concentration vs vehicle,[1]; 2.5%,significant increase
same,PFAS serum concentration vs vehicle,[1]; 5%,significant increase
same,spleen MFI of CD86 on B-cells,spleen; 2.5%,increase
same,spleen NK cell frequency,spleen; 2.5%,increase
same,spleen frequency of CD11b + Ly6C + cells,spleen; 2.5%,significant decrease
same,spleen MFI of CD86 on B-cells,spleen; 5%,increase
same,spleen frequency of CD11b + Ly6C + cells,spleen; 5%,significant decrease
same,"Liver: Hypertrophy, centrilobular, hepatocyte, Mild (incidence)",liver; 1.25%,0
same,"Liver: Hypertrophy, centrilobular, hepatocyte, Minimal (incidence)",liver; 1.25%,2/5 and 2
same,"Liver: Hypertrophy, centrilobular, hepatocyte, Mild (incidence)",liver; 2.5%,0
same,"Liver: Hypertrophy, centrilobular, hepatocyte, Minimal (incidence)",liver; 2.5%,5/5 and 5
same,"Liver: Hypertrophy, centrilobular, hepatocyte, Mild (incidence)",liver; 5%,0
same,"Liver: Hypertrophy, centrilobular, hepatocyte, Minimal (incidence)",liver; 5%,5/5 and 5
same,body weight or overt signs of toxicity,B6C3F1 mice; 1.25–5%,no changes
same,"Liver weight (% body weight), increase vs vehicle-treated mice",B6C3F1 mice; 5%,9%
same,Ear CD4^+ cell number,ear pinna; 1.25%,2.40 ± 0.36 × 10^3
same,Ear CD4^+ frequency,ear pinna; 1.25%,3.34 ± 0.09%
same,Ear CD8^+ cell number,ear pinna; 1.25%,3.38 ± 2.57 × 10^2
same,Ear CD8^+ frequency,ear pinna; 1.25%,0.48 ± 0.37%
same,Ear CD45^+ cell number,ear pinna; 1.25%,7.21 ± 1.13 × 10^4
same,Ear CD45^+ frequency,ear pinna; 1.25%,8.51 ± 0.85%
same,Ear CD lib- F4/80+ DCs cell number,ear pinna; 1.25%,5.74 ± 0.72 × 10^2
same,Ear CDllb + F4/80+ DCs cell number,ear pinna; 1.25%,22.30 ± 3.03 × 10^2
same,Ear CDllb- F4/80+ DCs frequency,ear pinna; 1.25%,0.87 ± 0.14%
same,Ear CDllb- F4/80-DCs cell number,ear pinna; 1.25%,1.47 ± 0.24 × 10^3
same,Ear CDllb- F4/80-DCs frequency,ear pinna; 1.25%,2.05 ± 0.05 %
same,Ear Dendritic Cells cell number,ear pinna; 1.25%,4.99 ± 0.68 × 10^3
same,Ear Dendritic Cells frequency,ear pinna; 1.25%,7.09 ± 0.33%
same,Ear Eosinophils cell number,ear pinna; 1.25%,2.77 ± 0.56 × 10^3
same,Ear Eosinophils frequency,ear pinna; 1.25%,3.82 ± 0.34%
same,Ear NK cell number,ear pinna; 1.25%,4.76 ± 0.96 × 10^2
same,Ear NK frequency,ear pinna; 1.25%,0.66 ± 0.07%
same,Ear Neutrophils cell number,ear pinna; 1.25%,1.18 ± 0.22 × 10^2
same,Ear Neutrophils frequency,ear pinna; 1.25%,0.17 ± 0.02%
same,Ear Total Cellularity,ear pinna; 1.25%,0.83 ± 0.09 × 10^6
same,Ear CD4^+ cell number,ear pinna; 2.5%,5.01 ± 0.60 × 10^3
same,Ear CD4^+ frequency,ear pinna; 2.5%,5.05 ± 0.25 %
same,Ear CD8^+ cell number,ear pinna; 2.5%,1.91 ± 0.23 × 10^2
same,Ear CD8^+ frequency,ear pinna; 2.5%,0.19 ± 0.02%
same,Ear CD45^+ cell number,ear pinna; 2.5%,9.82 ± 0.79 × 10^4
same,Ear CD45^+ frequency,ear pinna; 2.5%,10.91 ± 1.00 %
same,Ear CD lib- F4/80+ DCs cell number,ear pinna; 2.5%,6.58 ± 0.67 × 10^2
same,Ear CDllb + F4/80+ DCs cell number,ear pinna; 2.5%,35.80 ± 2.66 × 10^2
same,Ear CDllb- F4/80+ DCs frequency,ear pinna; 2.5%,0.67 ± 0.05%
same,Ear CDllb- F4/80-DCs cell number,ear pinna; 2.5%,2.82 ± 0.24 × 10^3
same,Ear CDllb- F4/80-DCs frequency,ear pinna; 2.5%,2.89 ± 0.19%
same,Ear Dendritic Cells cell number,ear pinna; 2.5%,9.09 ± 0.72 × 10^3
same,Ear Dendritic Cells frequency,ear pinna; 2.5%,9.30 ± 0.47%
same,Ear Eosinophils frequency,ear pinna; 2.5%,7.59 ± 0.65 %
same,Ear NK cell number,ear pinna; 2.5%,6.45 ± 0.60 × 10^2
same,Ear NK frequency,ear pinna; 2.5%,0.66 ± 0.04%
same,Ear Neutrophils cell number,ear pinna; 2.5%,4.94 ± 1.24 × 10^2
same,Ear Neutrophils frequency,ear pinna; 2.5%,0.51 ± 0.13%
same,Ear Total Cellularity,ear pinna; 2.5%,0.91 ± 0.05 × 10^6
same,Ear CD4^+ cell number,ear pinna; 5%,6.11 ± 1.17 × 10^3
same,Ear CD4^+ frequency,ear pinna; 5%,5.29 ± 0.32 %
same,Ear CD8^+ cell number,ear pinna; 5%,2.15 ± 0.46 × 10^2
same,Ear CD8^+ frequency,ear pinna; 5%,0.20 ± 0.04%
same,Ear CD45^+ cell number,ear pinna; 5%,11.50 ± 2.03 × 10^4
same,Ear CD45^+ frequency,ear pinna; 5%,11.22 ± 1.00 %
same,Ear CD lib- F4/80+ DCs cell number,ear pinna; 5%,4.22 ± 0.49 × 10^2
same,Ear CDllb + F4/80+ DCs cell number,ear pinna; 5%,48.30 ± 7.74 × 10^2
same,Ear CDllb- F4/80+ DCs frequency,ear pinna; 5%,0.39 ± 0.03 %
same,Ear CDllb- F4/80-DCs cell number,ear pinna; 5%,2.90 ± 0.54 × 10^3
same,Ear CDllb- F4/80-DCs frequency,ear pinna; 5%,2.51 ± 0.14%
same,Ear Dendritic Cells cell number,ear pinna; 5%,10.10 ± 1.77 × 10^3
same,Ear Dendritic Cells frequency,ear pinna; 5%,8.88 ± 0.39%
same,Ear Eosinophils cell number,ear pinna; 5%,9.87 ± 1.78 × 10^3
same,Ear Eosinophils frequency,ear pinna; 5%,8.60 ± 0.38 %
same,Ear NK cell number,ear pinna; 5%,9.94 ± 2.21 × 10^2
same,Ear NK frequency,ear pinna; 5%,0.85 ± 0.09 %
same,Ear Neutrophils frequency,ear pinna; 5%,1.13 ± 0.23 %
same,Ear Total Cellularity,ear pinna; 5%,0.99 ± 0.11 × 10^6
same,liver Pparδ expression,liver (caudate); 1.25%,decreasing
same,liver Acox1 gene expression,liver (caudate); 2.5%,increase
same,liver Fabp1 gene expression,liver (caudate); 2.5%,increased
same,liver Pparδ expression,liver (caudate); 2.5%,decreasing
same,"liver Cd36 gene expression, increase",liver (caudate); 5%,4.6 fold
same,"liver Ehhadh gene expression, increase",liver (caudate); 5%,4.8 fold
same,liver Pparδ expression,liver (caudate); 5%,decreasing
